Source: ChEMBL document CHEMBL4130512, “Design, synthesis and biological evaluation of novel α-hederagenin derivatives with anticancer activity” (Eur J Med Chem, 2017)
The source made the active and inactive calls. No cut-off for these calls is given here.

Legend:
[1] = system: MKN-45; assay: Antiproliferative activity against human MKN45 cells assessed as cell viability at 100 nM after 72 hrs by MTT assay relative to control; type: functional; conditions: MKN-45, 72 h, read-out: Activity
Procedure, shortened: (§1)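 Single-concentration MTT screen. Log-phase cells in DMEM with 10% FCS were treated for 72 h in 96-well plates. After MTT and DMSO, absorbance was read at 570 nm. Viability was calculated relative to control as mean ± SD of three independent experiments.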

[2] = system: KB; assay: Antiproliferative activity against human KB cells assessed as cell viability at 100 nM after 72 hrs by MTT assay relative to control; type: functional; conditions: read-out: Activity; procedure, shortened: as §1
[3] = system: MKN-45; assay: Antiproliferative activity against human MKN45 cells assessed as cell viability at 10 uM after 72 hrs by MTT assay relative to control; type: functional; conditions: MKN-45, 72 h, read-out: Activity; procedure, shortened: as §1
[4] = system: KB; assay: Antiproliferative activity against human KB cells assessed as cell viability at 10 uM after 72 hrs by MTT assay relative to control; type: functional; conditions: read-out: Activity; procedure, shortened: as §1
[5] = system: KB; assay: Antiproliferative activity against human KB cells after 72 hrs by MTT assay; type: functional, cell-based
Procedure, shortened: (§2)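 Cells grown in DMEM with 10% heat-inactivated FCS, penicillin and streptomycin, at 37°C in 5% CO₂, and used in log phase. Cells were seeded in 96-well plates and exposed to compound for 72 h. MTT was added, then DMSO, and OD was read at 570 nm. Survival rate was calculated and IC50 taken as 50% growth inhibition.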

[6] = Antiproliferative activity against human KBV cells after 72 hrs by MTT assay; type: functional, cell-based; procedure, shortened: as §2
[7] = system: HeLa; assay: Antiproliferative activity against human HeLa cells after 72 hrs by MTT assay; type: functional, cell-based; procedure, shortened: as §2
[8] = system: A549; assay: Antiproliferative activity against human A549 cells after 72 hrs by MTT assay; type: functional, cell-based; conditions: A549, 72 h; procedure, shortened: as §2
[9] = system: MKN-45; assay: Antiproliferative activity against human MKN45 cells after 72 hrs by MTT assay; type: functional, cell-based; conditions: MKN-45, 72 h; procedure, shortened: as §2
[10] = system: BGC-823; assay: Antiproliferative activity against human BGC823 cells after 72 hrs by MTT assay; type: functional, cell-based; conditions: BGC-823, 72 h; procedure, shortened: as §2
[11] = system: AGS; assay: Antiproliferative activity against human AGS cells after 72 hrs by MTT assay; type: functional, cell-based; procedure, shortened: as §2
[12] = system: MKN-45; assay: Cell cycle arrest in human MKN45 cells assessed as apoptotic cell accumulation at 10 uM after 24 hrs by propidium iodide staining based flow cytometry (reference value: 1.51%); type: functional
Procedure, shortened: (§3)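 MKN45 cells were plated at 2×10⁵ cells/well in 6-well plates and exposed for 24 and 48 h. Cells were harvested, fixed and stained with propidium iodide (50 µg/mL). DNA content was read by FACScan flow cytometry for phase distribution. The sub-G0/G1 fraction was taken as apoptotic.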

[13] = system: MKN-45; assay: Cell cycle arrest in human MKN45 cells assessed as accumulation at G1-phase at 10 uM after 24 hrs by propidium iodide staining based flow cytometry (reference value: 67%); type: functional; procedure, shortened: as §3
[14] = system: MKN-45; assay: Cell cycle arrest in human MKN45 cells assessed as accumulation at S-phase at 10 uM after 24 hrs by propidium iodide staining based flow cytometry (reference value: 15%); type: functional; procedure, shortened: as §3
[15] = system: MKN-45; assay: Cell cycle arrest in human MKN45 cells assessed as accumulation at G2/M-phase at 10 uM after 24 hrs by propidium iodide staining based flow cytometry (reference value: 19%); type: functional; procedure, shortened: as §3
[16] = system: MKN-45; assay: Cell cycle arrest in human MKN45 cells assessed as apoptotic cell accumulation at 10 uM after 48 hrs by propidium iodide staining based flow cytometry (reference value: 1.51%); type: functional; procedure, shortened: as §3
[17] = system: MKN-45; assay: Cell cycle arrest in human MKN45 cells assessed as accumulation at G1-phase at 10 uM after 48 hrs by propidium iodide staining based flow cytometry (reference value: 67%); type: functional; procedure, shortened: as §3
[18] = system: MKN-45; assay: Cell cycle arrest in human MKN45 cells assessed as accumulation at S-phase at 10 uM after 48 hrs by propidium iodide staining based flow cytometry (reference value: 15%); type: functional; procedure, shortened: as §3
[19] = system: MKN-45; assay: Cell cycle arrest in human MKN45 cells assessed as accumulation at G2/M-phase at 10 uM after 48 hrs by propidium iodide staining based flow cytometry (reference value: 19%); type: functional; procedure, shortened: as §3
[20] = system: MKN-45; assay: Induction of apoptosis in human MKN45 cells assessed as increase in cleaved PARP expression at 5 to 10 uM after 48 hrs by Western blot method; type: functional, cell-based
Procedure, shortened: (§4)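 MKN45 cells (2×10⁵) were treated with 5 or 10 µM. Lysates were run by electrophoresis and transferred to PVDF. Blots were probed overnight at 4°C for Bax, BCL2, PARP and β-actin (loading control), then with HRP secondary, and detected by ECL. Band density was scored in arbitrary units; three experiments.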

[21] = system: MKN-45; assay: Induction of apoptosis in human MKN45 cells assessed as decrease in Bcl2 expression after 24 hrs by Western blot method; type: functional, cell-based; procedure, shortened: as §4
[22] = system: MKN-45; assay: Induction of mitochondrial membrane potential loss in human MKN45 cells at 5 to 10 uM after 24 hrs by JC-1 staining based flow cytometry; type: functional, cell-based
Procedure, shortened: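 MKN45 cells were plated at 2×10⁵ cells/well in 6-well plates and exposed to indicated concentrations for 24 h. They were stained with JC-1 for 20 min, and the change in mitochondrial membrane potential was measured by flow cytometry; three experiments.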

[23] = system: MKN-45; assay: Induction of apoptosis in human MKN45 cells assessed as increase in Bax expression at 5 to 10 uM after 24 hrs by Western blot method; type: functional, cell-based; procedure, shortened: as §4
[24] = system: MKN-45; assay: Induction of apoptosis in human MKN45 cells assessed as increase in Bax/Bcl2 expression ratio at 5 to 10 uM after 24 hrs by Western blot method; type: functional, cell-based; procedure, shortened: as §4

CC(=O)O[C@H]1C(=O)[C@@]2(C)[C@H]([C@H](OC(=O)c3ccccc3)[C@]3(O)C[C@H](OC(=O)[C@H](O)[C@@H](NC(=O)c4ccccc4)c4ccccc4)C(C)=C1C3(C)C)[C@]1(OC(C)=O)CO[C@@H]1C[C@@H]2O [PACLITAXEL]
viability at 0.1 µM [1]: 23% | viability at 0.1 µM [2]: 15%

CCN/C(=N/CCCN(C)C)OC(=O)c1ccccc1C(=O)OC[C@]1(C)C(=O)CC[C@@]2(C)[C@H]1CC[C@]1(C)[C@@H]2CC=C2[C@@H]3CC(C)(C)CC[C@]3(C(=O)OCc3ccccc3)CC[C@]21C
viability at 10 µM [3]: 7% | viability at 10 µM [4]: 26% | IC50 [5]: 4.75 µM | IC50 [6]: 8.05 µM | IC50 [7]: 4.22 µM | IC50 [8]: 6.3 µM | IC50 [9]: 7 µM | IC50 [10]: 5.15 µM | IC50 [11]: 4.4 µM | Activity [12]: 2.47% | Activity [13]: 68% | Activity [14]: 11% | Activity [15]: 21% | Activity [16]: 38.68% | Activity [17]: 54% | Activity [18]: 16% | Activity [19]: 31% | Activity [20]: Active | Activity [21]: Dose-dependent effect | Activity [22]: Active | Activity [23]: Active | Activity [24]: Active

CC1(C)CC[C@]2(C(=O)OCc3ccccc3)CC[C@]3(C)C(=CC[C@@H]4[C@@]5(C)Cc6nccnc6[C@@](C)(COC(=O)c6ccccc6C(=O)Oc6ccc(CCO[N+](=O)[O-])cc6)[C@@H]5CC[C@]43C)[C@@H]2C1
viability at 10 µM [3]: 78% | viability at 10 µM [4]: 49%

CC1(C)CC[C@]2(C(=O)OCc3ccccc3)CC[C@]3(C)C(=CC[C@@H]4[C@@]5(C)Cc6nccnc6[C@@](C)(COC(=O)CCC(=O)O)[C@@H]5CC[C@]43C)[C@@H]2C1
viability at 10 µM [3]: 70% | viability at 10 µM [4]: 98%

CC1(C)CC[C@]2(C(=O)OCc3ccccc3)CC[C@]3(C)C(=CC[C@@H]4[C@@]5(C)CCC(=O)[C@@](C)(COC(=O)c6ccccc6C(=O)Oc6ccc(CCO[N+](=O)[O-])cc6)[C@@H]5CC[C@]43C)[C@@H]2C1
viability at 10 µM [3]: 78% | viability at 10 µM [4]: 86%

CC1(C)CC[C@]2(C(=O)O)CC[C@]3(C)C(=CC[C@@H]4[C@@]5(C)CC[C@H](O)[C@@](C)(CO)[C@@H]5CC[C@]43C)[C@@H]2C1 [HEDERAGENIN]
viability at 10 µM [3]: 75% | viability at 10 µM [4]: 81% | IC50 [5]: 54.4 µM | IC50 [6]: > 100 µM | IC50 [7]: 54 µM | IC50 [8]: > 100 µM | IC50 [9]: 53.7 µM | IC50 [10]: 52.1 µM | IC50 [11]: 36.1 µM | Activity [12]: 1.44% | Activity [13]: 69% | Activity [14]: 14% | Activity [15]: 17% | Activity [16]: 5.87% | Activity [17]: 63% | Activity [18]: 12% | Activity [19]: 25%

CC1(C)CC[C@]2(C(=O)OCc3ccccc3)CC[C@]3(C)C(=CC[C@@H]4[C@@]5(C)CCC(=O)[C@@](C)(COC(=O)CCC(=O)OCCc6ccc(OCCO[N+](=O)[O-])cc6)[C@@H]5CC[C@]43C)[C@@H]2C1
viability at 10 µM [3]: 93% | viability at 10 µM [4]: 76%

CC1(C)CC[C@]2(C(=O)OCc3ccccc3)CC[C@]3(C)C(=CC[C@@H]4[C@@]5(C)Cc6nccnc6[C@@](C)(COC(=O)CCC(=O)Nc6ccccc6N)[C@@H]5CC[C@]43C)[C@@H]2C1
viability at 10 µM [3]: 86% | viability at 10 µM [4]: 57%

CC1(C)CC[C@]2(C(=O)OCc3ccccc3)CC[C@]3(C)C(=CC[C@@H]4[C@@]5(C)CCC(OC(=O)CCCCCO[N+](=O)[O-])[C@@](C)(COC(=O)CCCCCO[N+](=O)[O-])[C@@H]5CC[C@]43C)[C@@H]2C1 (some centres undefined)
viability at 10 µM [3]: 85% | viability at 10 µM [4]: 61%

CC1(C)CC[C@]2(C(=O)OCc3ccccc3)CC[C@]3(C)C(=CC[C@@H]4[C@@]5(C)Cc6nccnc6[C@@](C)(COC(=O)c6ccccc6C(=O)O)[C@@H]5CC[C@]43C)[C@@H]2C1
viability at 10 µM [3]: 84% | viability at 10 µM [4]: 81%

CC1(C)CC[C@]2(C(=O)OCc3ccccc3)CC[C@]3(C)C(=CC[C@@H]4[C@@]5(C)CCC(=O)[C@@](C)(COC(=O)CCCCCO[N+](=O)[O-])[C@@H]5CC[C@]43C)[C@@H]2C1
viability at 10 µM [3]: 75% | viability at 10 µM [4]: 50%

CC1(C)CC[C@]2(C(=O)OCc3ccccc3)CC[C@]3(C)C(=CC[C@@H]4[C@@]5(C)Cc6nccnc6[C@@](C)(COC(=O)CCCCO[N+](=O)[O-])[C@@H]5CC[C@]43C)[C@@H]2C1
viability at 10 µM [3]: 89% | viability at 10 µM [4]: 59%
